Assay results from different studies.
Each line is one published result; the experiments were not run side by side.
Target: Carbonic anhydrase 2 (CA2, Homo sapiens, UniProt P00918)
Observed: enzyme activity
Action: inhibitor

For `Cn1cnc([N+](=O)[O-])c1Sc1ncnc2nc[nH]c12`, the Ki was 13 µM (absorbance).
For `NS(=O)(=O)c1nnc(NC(=O)C2CCC3(CCC3)CC2)s1`, the Ki was 0.0217 µM (stopped-flow).
For `OC1CCN(c2ccc(/C=N/NC(=S)Nc3ccccc3)cc2)CC1`, the Ki was 0.507 µM.
The Ki of `CC(C)[C@H](N)C(=O)OCCOCn1cnc2c(=O)[nH]c(N)nc21` is reported as 5.74 µM (absorbance).
`OC1CCN(c2ccc(/C=N/NC(=S)NCCc3ccccc3)cc2)CC1` has a Ki of 0.656 µM.
With `Cc1cncc(CN2CCC(=C3c4ccc(Cl)cc4CCc4cccnc43)CC2)c1` the Ki was 9.18 µM (absorbance).
With `OC1CCN(c2ccc(/C=N/NC(=S)NC3CCCCC3)cc2)CC1` the Ki was 0.482 µM.
`NS(=O)(=O)c1nnc(NC(=O)CN2CC3CCC2CC3)s1` has a Ki of 0.0437 µM (stopped-flow).
The Ki of `Cc1cccc(C)c1NC(=S)N/N=C/c1ccc(N2CCC(O)CC2)cc1` is reported as 0.436 µM.
The Ki of `NS(=O)(=O)c1nnc(NC(=O)CN2CCC(F)CC2)s1` is reported as 0.0141 µM (stopped-flow).
`OC1CCN(c2ccc(/C=N/NC(=S)NCc3ccccc3)cc2)CC1` has a Ki of 0.561 µM.
For `NS(=O)(=O)c1cnc(NC(=O)CC2CCCCC2)s1`, the Ki was 0.0543 µM (stopped-flow).
For `Cc1c(Cl)c(=O)oc2cc(OCCCCSC#N)ccc12`, the Ki was > 100 µM (stopped-flow).
`OC1CCN(c2ccc(/C=N/NC(=S)NCc3ccc(Cl)cc3)cc2)CC1` has a Ki of 0.378 µM.
`O=c1[nH]c(=O)n([C@H]2C[C@H](O)[C@@H](CO)O2)cc1/C=C/Br` gave a Ki of 7.44 µM (absorbance).
With `C[C@H]1CCC[C@H](C(=O)Nc2nnc(S(N)(=O)=O)s2)C1` (racemic) the Ki was 0.0149 µM (stopped-flow).
The Ki of `Nc1ccc(S(=O)(=O)c2ccc(N)cc2)cc1` is reported as 9.48 µM (absorbance).
For `Cc1cc(=O)oc2cc(OCCCCSC#N)ccc12`, the Ki was > 100 µM (stopped-flow).
For `CN(C)CCC(c1ccccc1)c1ccccn1` (centres unmarked), the Ki was 14 µM (absorbance).
For `NS(=O)(=O)c1nnc(NC(=O)C2CC23CCCOC3)s1` (centres unmarked), the Ki was 0.0508 µM (stopped-flow).
